Test results: PubChem BioAssay AID624018 (Broad Institute, 2012)
Calls of active or inactive are those of the source.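 Rule for the calls: active = fitted curve reaches a 35% signal drop at a concentration no higher than twice the top valid dose, in duplicate at both wavelengths; inactive = the rest, including activity in the opposite direction.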

test system: P. aeruginosa growth with EDDHA, absorbance 405 nm, 24-30 h; assay: bacterial growth inhibition with EDDHA chelator – absorbance 405 nm, dry powder, dose response (AID 624018); conditions: not given
Outline: (§1)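 Assay system – P. aeruginosa ATCC 15692 cells · Medium – succinate M9, pH 7.0, 2 µM EDDHA · Dosing – compound dilution series in 3-fold steps · Schedule – 24-30 h exposure at 37 °C · Measured by – 405 nm absorbance for pyoverdine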

SMILES | AC35 [µM]
N#CC(c1ccc(Cl)cc1)c1cccc(C(F)(F)F)n1 (stereo unspecified) | 19.5
N#CC(c1cccc(C(F)(F)F)n1)c1ccc(Cl)cc1F (stereo unspecified) | 22.7
N#CC(c1ccc(Cl)cc1)c1ncccc1Cl (stereo unspecified) | 12.6
N#CC(c1ccc(F)cc1)c1cccc(C(F)(F)F)n1 (stereo unspecified) | 37.6

test system: not listed separately; assay: as above; conditions: P. aeruginosa growth with EDDHA, absorbance 405 nm, 24-30 h; at 16 µM (top of the series)
Outline: as §1

SMILES | activity change, negative = inhibition
Cc1ccc(C(C#N)c2ccccc2OC(F)(F)F)nc1C#N (stereo unspecified) | -20.9% (inactive)

same assay, conditions: P. aeruginosa growth with EDDHA, absorbance 405 nm, 24-30 h; at 50 µM (top of the series)

SMILES | activity change, negative = inhibition
Cc1ccc(C(C#N)c2ccc(F)cc2)nc1C#N (stereo unspecified) | -6.49% (inactive)
N#CC(c1ccc(C(F)(F)F)c(Cl)n1)c1ccccc1OC(F)(F)F (stereo unspecified) | -8.72% (inactive)
N#CC(c1cccc(C(F)(F)F)n1)c1ccccc1OC(F)(F)F (stereo unspecified) | -7.42% (inactive)
N#Cc1cccc(C(C#N)c2ccccc2OC(F)(F)F)n1 (stereo unspecified) | -10.3% (inactive)
N#Cc1ccc(C(C#N)c2ccc(Cl)cc2Cl)nc1 (stereo unspecified) | 1.04% (inactive)
N#CC(c1ccc(F)cc1)c1ccc(C(F)(F)F)c(Cl)n1 (stereo unspecified) | -5.95% (inactive)
CCCCC(C#N)c1ccc(Cl)cc1F (stereo unspecified) | -1.21% (inactive)
N#Cc1cccc(C(C#N)c2ccc(Cl)cc2F)n1 (stereo unspecified) | -14.6% (inactive)
N#CC(c1cccc(Cl)n1)c1ccccc1OC(F)(F)F (stereo unspecified) | -14.6% (inactive)
N#CC(c1ccc(Cl)cc1)c1ccc(C(F)(F)F)cn1 (stereo unspecified) | 4.01% (inactive)
Cc1cccc(C(C#N)c2ccc(Cl)cc2)n1 (stereo unspecified) | -2.34% (inactive)
CCCCC(C#N)c1ccc(Cl)cc1 (stereo unspecified) | -4.2% (inactive)
CCCCC(C#N)c1ccc(Cl)cc1Cl (stereo unspecified) | -10.8% (inactive)
CCCCC(C#N)c1ccc(F)cc1 (stereo unspecified) | -10.3% (inactive)
Cc1ccc(C(C#N)c2ccc(Cl)cc2)nc1 (stereo unspecified) | -8.79% (inactive)
N#CC(c1cccc(Cl)n1)c1ccc(Cl)cc1Cl (stereo unspecified) | -22.8% (inactive)

SMILES | activity change, negative = inhibition
N#CC(CC1CC1)c1ccc(Cl)cc1 (stereo unspecified) | -14.4% (inactive)
N#Cc1ccc(C(C#N)c2ccc(Cl)cc2)nc1 (stereo unspecified) | -10.4% (inactive)
CCCCC(C#N)c1ccc(C(F)(F)F)cc1 (stereo unspecified) | -6.7% (inactive)
N#CC(c1ccc(C(F)(F)F)cc1)c1cccc(C(F)(F)F)n1 (stereo unspecified) | -4.57% (inactive)
CCCCC(C#N)c1ccccc1OC(F)(F)F (stereo unspecified) | -4.38% (inactive)
N#CC(c1ccc(C(F)(F)F)cc1)c1ccc(C(F)(F)F)c(Cl)n1 (stereo unspecified) | -6.74% (inactive)
N#CC(c1ccc(Cl)cc1Cl)c1ncccc1Cl (stereo unspecified) | 2.07% (inactive)
CCCC(C#N)c1ccc(Cl)cc1 (stereo unspecified) | -12.6% (inactive)
N#Cc1cccc(C(C#N)c2ccc(Cl)cc2)n1 (stereo unspecified) | -11.9% (inactive)
Cc1ccc(C(C#N)c2ccc(Cl)cc2)nc1C#N (stereo unspecified) | -4.08% (inactive)
N#CC(c1ccc(C(F)(F)F)c(Cl)n1)c1ccc(Cl)cc1Cl (stereo unspecified) | 4.93% (inactive)
CC(C#N)(c1ccc(Cl)cc1)c1ccc(C(F)(F)F)cn1 (stereo unspecified) | -3.75% (inactive)
N#Cc1cccc(C(C#N)c2ccc(Cl)cc2Cl)n1 (stereo unspecified) | -3.73% (inactive)
N#CC(c1ccc(C(F)(F)F)cc1)c1cccc(Cl)n1 (stereo unspecified) | -8.88% (inactive)
N#CC(c1ccc(Cl)cc1)c1ccc(C(F)(F)F)c(Cl)n1 (stereo unspecified) | 11.9% (inactive)
